High-throughput results: PubChem BioAssay, several laboratories
RGS4 block: human RGS4 inhibition. B-score at 10 µM. 310,000 compounds, 0.45% hits. HEK293 M3R/RGS4 inducible, Fluo-4 calcium flux; hits give high values; triggered by carbachol at its EC20. P49798;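 active = B-score, a plate-corrected calcium signal, over three deviations above library mean, with baseline fluorescence within five deviations of library mean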;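 also: RGS4 expression induced by doxycycline in cells with stable M3 receptor; B-score is computed from the integrated fluorescence ratio over baseline after carbachol; higher B-score means a larger calcium signal and so more RGS4 inhibition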
Target sequence (P49798 whole entry, looked up): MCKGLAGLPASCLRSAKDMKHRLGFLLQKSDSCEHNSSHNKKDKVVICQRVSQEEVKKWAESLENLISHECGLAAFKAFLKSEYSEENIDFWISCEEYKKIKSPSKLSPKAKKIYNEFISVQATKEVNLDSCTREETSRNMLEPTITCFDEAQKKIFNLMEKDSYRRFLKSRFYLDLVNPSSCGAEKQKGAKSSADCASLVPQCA
RGS4 act: RGS4 potentiation or activation. 310,000 compounds, 0.92% hits. B-score at 10 µM. HEK293 M3R/inducible RGS4, carbachol calcium flux Fluo4; hits give low values;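 active = B-score of the integrated calcium signal more than 4 SD below the library mean, with starting fluorescence not abnormally high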;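 also: negative B-score means reduced calcium response which marks RGS4 activation or potentiation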
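test system = M3R-expressing HEK293 line, RGS4 induced by doxycycline | probe or stimulus = carbachol at ECmax as muscarinic agonist stimulus | timing = dye loading 30 min 37 °C, buffer rest 30 min RT | signal = calcium dye Fluo4 fluorescence | evaluation = B score from integrated fluorescence ratio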
MrgX1 antag: human MrgX1 receptor antagonism, primary screen. MRGX1-HEK293 calcium flux, Fluo-4, BAM8-22 antagonism; hits give low values. B-score at 10 µM. 310,000 compounds, 1.3% hits. AID 588676;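 active = calcium-response B-score plate-corrected more than 3 library SD below zero, starting fluorescence within 5 deviations, no agonist response on first addition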;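 also: peak minus trough fluorescence over baseline after final BAM8-22 challenge near maximal dose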
Target sequence (Q96LB2 whole entry, looked up): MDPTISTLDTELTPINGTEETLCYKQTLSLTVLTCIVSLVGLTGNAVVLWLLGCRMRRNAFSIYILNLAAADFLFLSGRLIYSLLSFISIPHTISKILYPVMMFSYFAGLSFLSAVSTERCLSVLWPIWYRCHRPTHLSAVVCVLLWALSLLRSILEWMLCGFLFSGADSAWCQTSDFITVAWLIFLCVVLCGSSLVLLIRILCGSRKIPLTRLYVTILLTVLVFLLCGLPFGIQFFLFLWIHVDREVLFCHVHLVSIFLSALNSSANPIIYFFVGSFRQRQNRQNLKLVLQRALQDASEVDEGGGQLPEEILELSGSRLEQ
MrgX1 ag: agonists of human MrgX1 receptor. Q96LB2. MrgX1-HEK293 cells, Fluo-4 calcium fluorescence, agonist mode; hits give high values. B-score at 10 µM. 310,000 compounds, 0.44% hits;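 active = calcium response B-score plate-corrected fluorescence ratio at least 3 library SD, with starting fluorescence B-score inside 5 SD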
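Assay system: stable human MrgX1 HEK293 cell line. Quantity: 15,000 cells per well. Schedule: cells plated overnight, dye loaded 0.5 h 37 °C, 0.5 h room temperature. Detection: Fluo-4 NW calcium-flux fluorescence, kinetic read. Read-out basis: peak-minus-minimum fluorescence over baseline, converted to B scores. Control set: positive and negative control wells on each plate.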
MrgX1 PAM: allosterically activates human MrgX1 receptor signaling; MrgX1-HEK293, Fluo-4 calcium flux, FDSS; hits give high values; B-score at 10 µM; 310,000 compounds, 0.63% hits;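 active = plate-corrected calcium response at least 3 library SD above typical, normal starting fluorescence, not activating the receptor alone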;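 also: compound read alongside a low EC10 to EC30 dose of BAM8-22 agonist; peak minus trough fluorescence over baseline measured at the second addition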
Cl transport mod: modulators of human KCC2 chloride dependent transport; B-score of Tl+ flux slope (higher = more flux/activation; lower = inhibition) at 10 µM; 190,000 compounds, 2.2% hits; Q9H2X9; KCC2 cells, thallium flux FluoZin-2 fluorescence;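 active = thallium flux slope and its plate-corrected score both differing from the plate sample mean at a set confidence after two filtering rounds, in either direction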;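 also: slope of fluorescence scaled to starting intensity during 10 to 20 s after thallium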
* marks the source's active call; other numbers are inactive results; i = inactive; · = no result given. Only some compounds are listed: those with a hit (about 4.7% of all), similar ones and a draw of the others.

SMILES	RGS4 block	RGS4 act	MrgX1 antag	MrgX1 ag	MrgX1 PAM	Cl transport mod
Cc1ccc(C(=O)N(CC(C)C)c2c(N)n(Cc3ccccc3)c(=O)[nH]c2=O)o1	i	i	i	i	i	·
Cc1cccc(NC(=S)NNC(=O)c2cccc([N+](=O)[O-])c2)c1	i	i	i	i	i	-0.035
CN(C(=O)COC(=O)CSc1ccc(C(N)=O)cc1[N+](=O)[O-])C1CCS(=O)(=O)C1 (centres undefined)	i	i	i	i	i	·
Cc1ccccc1OCC(=O)NCCC1=CCCCC1	i	i	i	i	i	0.077
CS(=O)(=O)Nc1cccc(C2=NN(S(C)(=O)=O)C(c3ccc4c(c3)OCO4)C2)c1 (centres undefined)	i	i	-7.6*	i	i	-0.00046
Cc1cccc(NC(=O)NC2CCCc3ccccc32)c1 (centres undefined)	i	i	i	i	i	·
CN(C)c1ccc2nc3c(=O)[nH]c(=O)nc-3n(CC(O)C(O)C(O)CO)c2c1 (centres undefined)	i	-7.9*	i	i	i	·
Cn1c(=O)n(C)c2cc(S(=O)(=O)N3CCOCC3)ccc21	i	i	i	i	i	0.28
C=CCNCc1cc(=O)n2c(-c3ccccc3)csc2n1	i	-8.8*	i	i	i	·
CCCCNC(=S)N=Nc1c(O)n(Cc2ccccc2)c2ccccc12	i	i	i	i	i	8.8*
Cc1ccc(C(=O)NCC(=O)N2CCCC(C(F)(F)F)C2)s1 (centres undefined)	i	i	i	i	i	·
Cc1ccccc1-c1cc(C(=O)Nc2sc(C)c(C)c2C(N)=O)c2ccccc2n1	6.2*	i	i	i	i	0.77
Cc1ccnc(NC(=O)CNC(=O)c2cccs2)c1	i	i	i	i	i	·
Cc1ccc(C2C(C#N)=C(N)SC(N)=C2C#N)c(C)c1	i	i	i	52*	i	-2.1
CC(C)COc1cccc(-c2cc(C(=O)N/N=C/c3ccncc3)c3ccccc3n2)c1	i	-7.4*	i	i	i	·
Cc1cc(C)c2c(c1)c1nnc(SCCN3CCCCC3)nc1n2C	i	i	·	·	·	·
S=C(NNc1ccnc2cc(Cl)ccc12)Nc1ccccc1Cl	i	i	i	i	6.7*	0.24
CCC(C)[C@H]1CNCCN1CCc1cc(C(F)(F)F)cc(C(F)(F)F)c1 (some centres undefined)	i	i	i	i	i	·
CCc1ccccc1N1C(=O)C2C3C=CC(CC3)C2C1=O (centres undefined)	i	i	i	i	i	·
Cc1ccc(C2C(C#N)=C(N)Oc3n[nH]c(-c4ccccc4)c32)o1 (centres undefined)	i	i	i	50*	i	-2.7
CN(C)c1cc[n+](CC(=O)N2c3ccccc3Sc3ccccc32)cc1	i	-8.1*	i	i	i	·
COc1cc(/C=C2/SC(=S)N(Cc3ccccc3)C2=O)cc(Cl)c1O	i	i	i	i	i	·
Cc1cc(C)n2nc(C(=O)OCC(=O)c3c[nH]c4ccccc34)nc2n1	i	i	-5.5*	i	i	-0.14
CCN(CC)N=Nc1ccc(C(=O)O)cc1	i	i	-5.5*	i	i	-0.5
Cc1ccc(CCNC(=O)C2CCN(S(=O)(=O)N3CCOCC3)CC2)cc1	i	i	i	i	i	·
SMILES	RGS4 block	RGS4 act	MrgX1 antag	MrgX1 ag	MrgX1 PAM	Cl transport mod
COc1cc(N2CCCC2)c(OC)cc1/C=C1/NC(=S)NC1=O	i	i	-5.4*	i	i	-2.7
COc1cccc(C2=CC(c3cc(OC)ccc3OC)n3nnnc3N2)c1 (centres undefined)	i	i	i	i	i	0.51
C=C(C)CNC(=S)N/N=C(\C)c1cccc(NC(C)=O)c1	i	i	·	·	·	0.22
Fc1ccccc1NC(=S)N/N=C/c1ccccc1Br	i	i	i	i	i	6.2*
COCc1cc(N2CCOCC2)nc(-c2ccccc2)n1	i	i	i	i	i	0.96
COc1ccc(NC(=O)CN(C)C(=O)c2cn(-c3ccccc3)nc2-c2ccc(Cl)cc2)cc1	i	i	i	i	i	·
CCOC(=O)c1c(-c2ccccc2)nc2cc(C)ccn12	i	i	i	i	i	0.43
NC(=S)n1[nH]c(-c2ccc([N+](=O)[O-])cc2)c(N=Nc2cccc(Cl)c2)c1=O	i	i	·	·	·	5.8*
CC(C)c1ccc(/C=C(\NC(=O)c2ccccc2)C(=O)NCCN2CCOCC2)cc1	i	i	i	i	i	·
O=c1c2ccc(Cl)cc2nc(-c2cccc(C(F)(F)F)c2)n1O	i	i	i	47*	i	·
Cc1ccc(C2C(C#N)=C(N)SC(N)=C2C#N)cc1	·	·	·	·	·	-2.2
Cc1ccc(NC(=O)c2cccc(NC(=O)/C=C/c3ccco3)c2)cc1C	i	-9.6*	i	i	i	-1.1
Cc1cn([C@H]2C=C[C@@H](CO)O2)c(=O)[nH]c1=O	i	i	i	i	9.4*	0.8
CC(C)C(C(=O)O)N1C(=O)/C(=C/C=C/c2ccco2)SC1=S (centres undefined)	i	i	-5.3*	i	i	-0.35
CCOC(=O)c1c(CNCCN(CC)CC)n(C)c2cc(Br)c(OC)cc12	i	i	i	i	i	-3*
O=C(NC1CCCC1)C(c1cccnc1)N(C(=O)c1ccco1)c1ccc(F)cc1 (centres undefined)	i	i	i	i	i	·
CCCc1cc(=O)oc2cc(C)cc(O)c12	i	i	i	35*	i	·
CC(=O)C1=C(C)OC(N)=C(C#N)C1c1ccncc1 (centres undefined)	i	i	i	i	i	1.1
COc1ccccc1OCCOc1ccc(/C=C2\C(=N)N3N=C(S(C)(=O)=O)SC3=NC2=O)cc1	i	i	i	i	i	·
Cc1ccc(-n2c3nc(=O)[nH]c(=O)c-3cc3cc([N+](=O)[O-])ccc32)cc1	i	i	i	53*	i	-2.1
Cc1ccc(CN2C(=O)N/C(=C\c3ccc(N4CCOCC4)cc3)C2=O)cc1	i	i	i	i	i	0.59
CCN(CC)S(=O)(=O)c1cccc(C(=O)Nc2ccc3c(c2)OCO3)c1	i	i	i	i	i	-0.31
